Active and inactive are the calls of the source. The rule behind the calls is not given here.
Legend:
Dengue virus [1] = test: Antiviral activity against Dengue virus infected in african green monkey Vero cells administered before viral challenge after 3 days by viral plaque assay; assay type: functional, organism-based
Summary of the method: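 Monolayers seeded at 1 × 10^4 cells per well were pretreated for 180 min at 37°C with inhibitor at two noncytotoxic concentrations. They were then inoculated with DENV at moi 1 for 60 min at 37°C. Supernatant harvested 3 days postinfection was titrated by plaque assay. Activity was called at ≥five-fold (0.7 log) titer decrease.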

Dengue virus [2] = test: Antiviral activity against Dengue virus infected in african green monkey Vero cells administered after viral challenge after 3 days by viral plaque assay; assay type: functional, organism-based
Summary of the method: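 Cells were seeded at 1 × 10^4 per well and infected with DENV at moi 1. Protein kinase inhibitors were then added at two noncytotoxic concentrations, set beforehand by MTT assay in Vero cells. After 3 days, infectious yield in the supernatant was titrated by plaque assay. Activity was called at ≥five-fold (0.7 log) titer decrease.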

dengue virus type 2 [3] = test: Antiviral activity against Dengue virus 2 infected in asian tiger mosquito C6/36 cells; assay type: functional, organism-based
Summary of the method: (§1)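 Vero, Huh-7 or C6/36 cells were infected with DENV2 at moi 1. Inhibitor was then added at noncytotoxic concentrations of 50 nM–5 μM for three days. Virus titer in the culture supernatant was measured by plaque assay.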

dengue virus type 2 [4] = test: Antiviral activity against Dengue virus 2 infected in african green monkey Vero cells; assay type: functional, organism-based; summary of the method: as §1
Dengue virus [5] = test: Inhibition of viral spread in Dengue virus-infected african green monkey Vero cells assessed as accumulation of viral envelope protein within perinuclear region at 2.5 uM after 4 days by immunofluorescence assay relative to control; assay type: functional, organism-based
Summary of the method: (§2)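 Vero, Huh-7 or C6/36 cells were infected with DENV2 at moi 1 and then treated with 2.5 μM inhibitor or DMSO. Cells were fixed at days 4, 5 and 6 postinfection and stained for envelope protein by immunofluorescence. Envelope localization, including perinuclear accumulation, and infection of surrounding cells were compared with the DMSO control.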

Dengue virus [6] = test: Inhibition of viral spread in Dengue virus-infected african green monkey Vero cells assessed as accumulation of viral envelope protein within perinuclear region at 2.5 uM after 5 days by immunofluorescence assay relative to control; assay type: functional, organism-based; summary of the method: as §2
Dengue virus [7] = test: Inhibition of viral spread in Dengue virus-infected african green monkey Vero cells assessed as accumulation of viral envelope protein within perinuclear region at 2.5 uM after 6 days by immunofluorescence assay relative to control; assay type: functional, organism-based; summary of the method: as §2
Dengue virus [8] = test: Inhibition of viral spread in Dengue virus-infected human Huh7 cells assessed as accumulation of viral envelope protein within perinuclear region at 2.5 uM after 4 days by immunofluorescence assay relative to control; assay type: functional, organism-based; details: Huh-7; summary of the method: as §2
Dengue virus [9] = test: Inhibition of viral spread in Dengue virus-infected human Huh7 cells assessed as accumulation of viral envelope protein within perinuclear region at 2.5 uM after 5 days by immunofluorescence assay relative to control; assay type: functional, organism-based; details: Huh-7; summary of the method: as §2
Dengue virus [10] = test: Inhibition of viral spread in Dengue virus-infected human Huh7 cells assessed as accumulation of viral envelope protein within perinuclear region at 2.5 uM after 6 days by immunofluorescence assay relative to control; assay type: functional, organism-based; details: Huh-7; summary of the method: as §2
Dengue virus [11] = test: Inhibition of viral spread in Dengue virus-infected asian tiger mosquito C6/36 cells assessed as accumulation of viral envelope protein within perinuclear region at 2.5 uM after 4 days by immunofluorescence assay relative to control; assay type: functional, organism-based; summary of the method: as §2
Dengue virus [12] = test: Inhibition of viral spread in Dengue virus-infected asian tiger mosquito C6/36 cells assessed as accumulation of viral envelope protein within perinuclear region at 2.5 uM after 5 days by immunofluorescence assay relative to control; assay type: functional, organism-based; summary of the method: as §2
Dengue virus [13] = test: Inhibition of viral spread in Dengue virus-infected asian tiger mosquito C6/36 cells assessed as accumulation of viral envelope protein within perinuclear region at 2.5 uM after 6 days by immunofluorescence assay relative to control; assay type: functional, organism-based; summary of the method: as §2
dengue virus type 2 [14] = test: Antiviral activity against Dengue virus 2 infected in human Huh7 cells; assay type: functional, organism-based; details: Huh-7; summary of the method: as §1
[15] = Inhibition of PDGFR
[16] = Inhibition of p38 MAPK
dengue virus type 1 = test: Antiviral activity against Dengue virus 1 Hawaii infected in african green monkey Vero cells; assay type: functional, organism-based
dengue virus type 3 = test: Antiviral activity against Dengue virus 3 H87 infected in african green monkey Vero cells; assay type: functional, organism-based
dengue virus type 4 = test: Antiviral activity against Dengue virus 4 H241 infected in african green monkey Vero cells; assay type: functional, organism-based
Modoc virus = test: Antiviral activity against Modoc virus M544 infected in african green monkey Vero cells; assay type: functional, organism-based
Poliovirus 1 = test: Antiviral activity against Poliovirus 1 infected in african green monkey Vero cells; assay type: functional, organism-based
dengue virus type 2 [17] = test: Inhibition of Dengue virus 2 assembly in african green monkey Vero cells assessed as virus-induced membrane structures at 2.5 uM after 4 days postinfection by electron microscopy; assay type: functional, organism-based
Summary of the method: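 DENV2-infected Vero cells were treated with 2.5 μM inhibitor, with DMSO-treated infected cells and DMSO-treated mock-infected cells as controls. At 4 days postinfection, cells were fixed in 2.5% glutaraldehyde plus 2.0% paraformaldehyde at 4°C for 24 h. Samples were embedded, sectioned and examined by transmission electron microscopy for virus particles and virus-induced membranes.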

dengue virus type 2 [18] = test: Antiviral activity against Dengue virus 2 NGC infected in african green monkey Vero cells after 3 days by immunofluorescence assay; assay type: functional, organism-based; details: 72 h
Summary of the method: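 DENV2 NGC was adsorbed to Vero monolayers at moi 1 for 60 min at 37°C with 5% CO2, then washed with PBS. Inhibitor was added at 0.02–10 μM final in 0.25% DMSO and incubated for 3 days. Cells were fixed and stained with anti-E mAb, FITC secondary and DAPI. Infected cells were counted in four automated-microscope fields per well and compared with DMSO-treated infected wells. IC50 came from nonlinear regression.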

For `Cn1cc(/C=C2\C(=O)Nc3ccc(S(N)(=O)=O)cc32)c2ccccc21`, which Activity (Dengue virus [1]) is on record?
Its Activity is “Active”.

What about the Activity (Dengue virus [2]) of the same molecule?
Its Activity is “Active”.

For `CN1CCN(CCOc2cc(OC3CCOCC3)c3c(Nc4c(Cl)ccc5c4OCO5)ncnc3c2)CC1`, which Activity (Dengue virus [2]) is on record?
Its Activity is “Active”.

And the Activity (dengue virus type 2 [3])?
Its Activity is “Dose-dependent effect”.

And the Activity (dengue virus type 2 [4])?
The Activity was “Dose-dependent effect”.

What about the Activity (Dengue virus [5]) of the same molecule?
Its Activity is “Active”.

And the Activity (Dengue virus [6])?
Its Activity is “Active”.

What about the Activity (Dengue virus [7]) of the same molecule?
Its Activity is “Active”.

And the Activity (Dengue virus [8])?
Its Activity is “Active”.

What about the Activity (Dengue virus [9]) of the same molecule?
The Activity was “Active”.

What about the Activity (Dengue virus [10]) of the same molecule?
Its Activity is “Active”.

What about the Activity (Dengue virus [11]) of the same molecule?
Its Activity is “Active”.

And the Activity (Dengue virus [12])?
Its Activity is “Active”.

What about the Activity (Dengue virus [13]) of the same molecule?
The Activity was “Active”.

And the Activity (dengue virus type 2 [14])?
Its Activity is “Dose-dependent effect”.

Which Activity (Dengue virus [2]) does the source give for `Cc1nc(Nc2ncc(C(=O)Nc3c(C)cccc3Cl)s2)cc(N2CCN(CCO)CC2)n1` [DASATINIB] here?
Its Activity is “Active”.

What about the IC50 [15] of the same molecule?
The IC50 was 28 nM.

What about the IC50 [16] of the same molecule?
The IC50 was 100 nM.

And the Activity (dengue virus type 2 [3])?
The Activity was “Dose-dependent effect”.

And the Activity (dengue virus type 2 [4])?
The Activity was “Dose-dependent effect”.

What about the Activity (dengue virus type 1) of the same molecule?
The Activity was “Dose-dependent effect”.

And the Activity (dengue virus type 3)?
The Activity was “Dose-dependent effect”.

What about the Activity (dengue virus type 4) of the same molecule?
The Activity was “Dose-dependent effect”.

And the Activity (Modoc virus)?
Its Activity is “Dose-dependent effect”.

And the Activity (Poliovirus 1)?
Its Activity is “inactive”.

And the Activity (Dengue virus [5])?
Its Activity is “Active”.

And the Activity (Dengue virus [6])?
The Activity was “Active”.

And the Activity (Dengue virus [7])?
The Activity was “Active”.

And the Activity (Dengue virus [8])?
Its Activity is “Active”.

What about the Activity (Dengue virus [9]) of the same molecule?
The Activity was “Active”.

And the Activity (Dengue virus [10])?
Its Activity is “Active”.

And the Activity (Dengue virus [11])?
The Activity was “Active”.

What about the Activity (Dengue virus [12]) of the same molecule?
The Activity was “Active”.

And the Activity (Dengue virus [13])?
Its Activity is “Active”.

What about the Activity (dengue virus type 2 [17]) of the same molecule?
The Activity was “Active”.

And the Activity (dengue virus type 2 [14])?
Its Activity is “Dose-dependent effect”.

With `O=C1Cc2c([nH]c3ccc(Br)cc23)-c2ccccc2N1` as the molecule, how does the Activity (Dengue virus [2]) read?
Its Activity is “Active”.

With `N#C/C(=C\c1ccc(O)c(O)c1)C(N)=O` as the molecule, how does the Activity (Dengue virus [2]) read?
Its Activity is “Active”.

With `O=C(O)c1cc(N(Cc2ccccc2O)Cc2cc(O)ccc2O)ccc1O` as the molecule, how does the Activity (Dengue virus [2]) read?
Its Activity is “Active”.

Which Activity (Dengue virus [1]) does the source give for `Cc1ccc(NC(=O)c2ccc(CN3CCN(C)CC3)cc2)cc1Nc1nccc(-c2cccnc2)n1` here?
Its Activity is “Active”.

For `NC(=O)c1cccc(-c2cc(Nc3ccc(OC(F)(F)F)cc3)ncn2)c1`, which Activity (Dengue virus [1]) is on record?
Its Activity is “Active”.

And the Activity (Dengue virus [2])?
The Activity was “Active”.

Which results are given for `Brc1c(Br)c(Br)c2[nH]nnc2c1Br`?
Activity (Dengue virus [1]): Active; Activity (Dengue virus [2]): Active

Which Activity (Dengue virus [2]) does the source give for `CCN(CC)CCNC(=O)c1c(C)[nH]c(/C=C2\C(=O)Nc3ccc(Cl)cc32)c1C` here?
Its Activity is “Active”.

Which results are given for `CNc1ncc2c(n1)N(C)C(=O)N(c1cc(NC(=O)c3cc(-n4cnc(C)c4)cc(C(F)(F)F)c3)ccc1C)C2`?
Activity (Dengue virus [1]): Active; Activity (Dengue virus [2]): Active

With `Cc1ccc(Nc2nccc(-c3ccccc3)n2)cc1F` as the molecule, how does the Activity (Dengue virus [1]) read?
The Activity was “Active”.

With `COc1cc2ncnc(Nc3cccc(Br)c3)c2cc1OC` as the molecule, how does the Activity (Dengue virus [2]) read?
Its Activity is “Active”.

Which Activity (Dengue virus [1]) does the source give for `CC(C)(C)c1nc2c3ccc(F)cc3c3c(=O)[nH]ccc3c2[nH]1` here?
Its Activity is “Active”.

With `COc1c(C)c2c(c(O)c1C/C=C(\C)CCC(=O)O)C(=O)OC2` [MYCOPHENOLIC ACID] as the molecule, how does the EC50 (dengue virus type 2 [18]) read?
Its EC50 is 5700 nM.

With `O=C(O)c1cc(NCc2cc(O)ccc2O)ccc1O` as the molecule, how does the Activity (Dengue virus [2]) read?
Its Activity is “Active”.

Which results are given for `COc1cc2ncnc(Nc3ccc(Oc4ccccc4)cc3)c2cc1OC`?
Activity (Dengue virus [1]): Active; Activity (Dengue virus [2]): Active

Which Activity (Dengue virus [2]) does the source give for `O=S(=O)(c1cccc2c(I)cccc12)N1CCCNCC1` here?
The Activity was “Active”.

— ChEMBL document CHEMBL1156446, “c-Src protein kinase inhibitors block assembly and maturation of dengue virus” (Proc Natl Acad Sci U S A, 2007)
